In ChEMBL document CHEMBL1629527, “In vitro antifungal activities of bis(alkylpyridinium)alkane compounds against pathogenic yeasts and molds” (Antimicrob Agents Chemother, 2010):

Experiments:
[1] = tested on: Candida albicans; assay: Antifungal activity against Candida albicans after 48 to 72 hrs; format: functional
How it was run: (§1)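 MFC: after the MIC read, 30-μl aliquots from each well without visible growth were plated onto Sabouraud dextrose agar and incubated at 35°C. Reading was at 48–72 h for yeasts and up to 7 days for molds. MFC was the lowest concentration with no colonies.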

[2] = tested on: Nakaseomyces glabratus; assay: Antifungal activity against Candida glabrata after 48 to 72 hrs; format: functional; how it was run: as §1
[3] = tested on: Candida parapsilosis; assay: Antifungal activity against Candida parapsilosis after 48 to 72 hrs; format: functional; how it was run: as §1
[4] = tested on: Pichia kudriavzevii; assay: Antifungal activity against Candida krusei after 48 to 72 hrs; format: functional; how it was run: as §1
[5] = tested on: Candida dubliniensis; assay: Antifungal activity against Candida dubliniensis after 48 to 72 hrs; format: functional; how it was run: as §1
[6] = tested on: Meyerozyma guilliermondii; assay: Antifungal activity against Candida guilliermondii after 48 to 72 hrs; format: functional; how it was run: as §1
[7] = tested on: Clavispora lusitaniae; assay: Antifungal activity against Candida lusitaniae after 48 to 72 hrs; format: functional; how it was run: as §1
[8] = tested on: Cryptococcus neoformans; assay: Antifungal activity against Cryptococcus neoformans after 48 to 72 hrs; format: functional; how it was run: as §1
[9] = Toxicity against human erythrocytes assessed as hemolysis; format: cell-based, Erythrocyte
[10] = tested on: Rhizopus arrhizus; assay: Antifungal activity against Rhizopus oryzae 05-203111 after 48 to 72 hrs; format: functional
How it was run: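 After the broth microdilution MIC read, suspension from every well without visible growth was plated onto Sabouraud dextrose agar and incubated at 35°C, up to 7 days for molds. MFC was taken as the lowest drug concentration with no colonies.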

[11] = tested on: Candida tropicalis; assay: Antifungal activity against Candida tropicalis after 24 to 72 hrs by broth microdilution method; format: functional
How it was run: (§2)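 Broth microdilution MIC per CLSI M27-A3 (yeasts) or M38-A2 (molds). RPMI 1640 with L-glutamine, without bicarbonate, buffered to pH 7.0 with 0.165 M MOPS. Final test range for the compounds was 0.175–87.5 μM. Incubation at 35°C with visual reading at 24–72 h. MIC was the lowest concentration giving 100% inhibition versus the growth control (azoles 50% or 100%, by organism). Each isolate was run in duplicate in two independent experiments.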

[12] = tested on: Candida parapsilosis; assay: Antifungal activity against Candida parapsilosis after 24 to 72 hrs by broth microdilution method; format: functional; details: Lodderomyces parapsilosis; how it was run: as §2
[13] = tested on: Pichia kudriavzevii; assay: Antifungal activity against Candida krusei after 24 to 72 hrs by broth microdilution method; format: functional; how it was run: as §2
[14] = tested on: Candida dubliniensis; assay: Antifungal activity against Candida dubliniensis after 24 to 72 hrs by broth microdilution method; format: functional; how it was run: as §2
[15] = tested on: Meyerozyma guilliermondii; assay: Antifungal activity against Candida guilliermondii after 24 to 72 hrs by broth microdilution method; format: functional; how it was run: as §2
[16] = tested on: Cryptococcus neoformans; assay: Antifungal activity against Cryptococcus neoformans 05-202523 after 48 to 72 hrs; format: functional; how it was run: as §1
[17] = tested on: Aspergillus flavus; assay: Antifungal activity against Aspergillus flavus ATCC 204304 after 48 to 72 hrs; format: functional; how it was run: as §1
[18] = tested on: Exophiala spinifera; assay: Antifungal activity against Exophiala spinifera 03-200803 after 24 to 72 hrs by broth microdilution method; format: functional
How it was run: (§3)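 Mold isolates subcultured on potato dextrose agar, then tested by CLSI M38-A2 broth microdilution in RPMI 1640 (L-glutamine, no bicarbonate) buffered to pH 7.0 with 0.165 M MOPS. Compounds were dissolved in water and tested at a final 0.175–87.5 μM. Plates were incubated at 35°C. MIC was read visually as the lowest concentration giving 100% inhibition versus the growth control. Each isolate was run in duplicate in two independent experiments.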

[19] = tested on: Fusarium solani; assay: Antifungal activity against Fusarium solani 04-203102 after 24 to 72 hrs by broth microdilution method; format: functional; how it was run: as §3
[20] = Antifungal activity against Paecilomyces lilacinus 05-200601 after 24 to 72 hrs by broth microdilution method; format: functional; details: Purpureocillium lilacinum; how it was run: as §3
[21] = tested on: Rhizopus arrhizus; assay: Antifungal activity against Rhizopus oryzae 05-203111 after 24 to 72 hrs by broth microdilution method; format: functional; how it was run: as §3
[22] = tested on: Aspergillus flavus; assay: Antifungal activity against Aspergillus flavus ATCC 204304 after 24 to 72 hrs by broth microdilution method; format: functional; how it was run: as §2
[23] = tested on: Aspergillus terreus; assay: Antifungal activity against Aspergillus terreus 05-202844 after 24 to 72 hrs by broth microdilution method; format: functional; how it was run: as §2
[24] = tested on: Lomentospora prolificans; assay: Antifungal activity against Scedosporium prolificans 05-203060 after 24 to 72 hrs by broth microdilution method; format: functional; how it was run: as §3
[25] = tested on: Scedosporium apiospermum; assay: Antifungal activity against Scedosporium apiospermum 05-203100 after 24 to 72 hrs by broth microdilution method; format: functional; how it was run: as §3
[26] = tested on: Lichtheimia corymbifera; assay: Antifungal activity against Absidia corymbifera 04-200170 after 24 to 72 hrs by broth microdilution method; format: functional; how it was run: as §2
[27] = tested on: Aspergillus fumigatus; assay: Antifungal activity against Aspergillus fumigatus ATCC 204305 after 24 to 72 hrs by broth microdilution method; format: functional; how it was run: as §2
[28] = tested on: Cryptococcus gattii species complex; assay: Antifungal activity against Cryptococcus gattii 05-200122 after 24 to 72 hrs by broth microdilution method; format: functional, Cryptococcus bacillisporus; how it was run: as §2
[29] = tested on: Cryptococcus neoformans; assay: Antifungal activity against Cryptococcus neoformans 05-202523 after 24 to 72 hrs by broth microdilution method; format: functional; how it was run: as §2
[30] = tested on: Cryptococcus neoformans; assay: Antifungal activity against Cryptococcus neoformans ATCC 90112 after 24 to 72 hrs by broth microdilution method; format: functional; how it was run: as §2
[31] = tested on: Nakaseomyces glabratus; assay: Antifungal activity against Candida glabrata 04-202345 after 24 to 72 hrs by broth microdilution method; format: functional; how it was run: as §2
[32] = tested on: Candida parapsilosis; assay: Antifungal activity against Candida parapsilosis 04-202398 after 24 to 72 hrs by broth microdilution method; format: functional; details: Lodderomyces parapsilosis; how it was run: as §2
[33] = tested on: Pichia kudriavzevii; assay: Antifungal activity against Candida krusei 04-202328 after 24 to 72 hrs by broth microdilution method; format: functional; how it was run: as §2
[34] = tested on: Candida parapsilosis; assay: Antifungal activity against Candida parapsilosis ATCC 22019 after 24 to 72 hrs by broth microdilution method; format: functional; details: Lodderomyces parapsilosis; how it was run: as §2
[35] = tested on: Pichia kudriavzevii; assay: Antifungal activity against Candida krusei ATCC 6258 after 24 to 72 hrs by broth microdilution method; format: functional; how it was run: as §2
[36] = tested on: Candida albicans; assay: Antifungal activity against Candida albicans ATCC 10231 after 24 to 72 hrs by broth microdilution method; format: functional; how it was run: as §2
[37] = tested on: Candida albicans; assay: Antifungal activity against Candida albicans ATCC 90028 after 24 to 72 hrs by broth microdilution method; format: functional; how it was run: as §2
[38] = Antifungal activity against Exophiala jeanselmei 03-200268 after 24 to 72 hrs by broth microdilution method; format: functional; how it was run: as §2

CCCCCc1cc[n+](CCCCCCCCCCCC[n+]2ccc(CCCCC)c(C)c2)cc1C.[Cl-].[Cl-]
0.908 µg/mL: MIC [14]
> 50.7 µg/mL: MIC [20]
50.7 µg/mL: MIC [26]
1.58 µg/mL: MIC [21] | MIC [24] | MIC [36] | MIC [37] | MIC [38]
25.3 µg/mL: MFC [16] | MFC [17] | MIC [27] | MIC [32]
49.5 µg/mL: MFC50 [3] | MFC90 [3] | MFC ([3]; Lodderomyces parapsilosis) | MIC90 [12]
> 48 µM: IC50 [9]
0.7 µg/mL: MIC [23]
0.79 µg/mL: MFC ([1]; Candida albicans) | MFC50 [2] | MFC ([4]; Pichia kudriavzevii) | MFC50 [5] | MFC ([5]; Candida dubliniensis) | MFC50 [6] | MFC50 [8] | MFC ([8]; Cryptococcus neoformans) | MIC [11] | MIC50 [11] | MIC90 [11] | MIC50 [14] | MIC90 [14] | MIC50 [15] | MIC [18] | MIC [28] | MIC [30] | MIC [31] | MIC [34]
6.3 µg/mL: MFC [10] | MIC [25] | MIC [33] | MIC [35]
12.45 µg/mL: MFC90 [8]
1.56 µg/mL: MFC50 [1] | MFC90 [1] | MFC90 [2] | MFC90 [5] | MFC90 [6] | MFC ([7]; Clavispora lusitaniae) | MIC90 [15]
30.6 µg/mL: MIC [12]
> 129 µM: HC50 [9]
0.903 µg/mL: MIC [15]
0.39 µg/mL: MFC ([2]; Nakaseomyces glabratus) | MFC ([6]; Meyerozyma guilliermondii)
12.7 µg/mL: MIC [19] | MIC [22] | MIC [29]
24.9 µg/mL: MIC50 [12]
3.12 µg/mL: MIC [13]
3.11 µg/mL: MFC50 [7] | MIC50 [13]
6.22 µg/mL: MFC50 [4] | MFC90 [4] | MFC90 [7] | MIC90 [13]
